Common to all, as to assay type: functional
Common to all, as to set-up: scale not given: the % may be the effect or the level left

The test system of assay [1] is Spodoptera litura. Put plainly: Antifeedant activity against fourth-instar larval stage of Spodoptera litura reared on castor leaves assessed as decrease in food consumption at 50 ug/cm2 after 48 hr by no-choice leaf disk assay relative to untreated control. Summed up:
(§1)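 Larvae reared on fresh castor leaves at 27 ± 1 °C, 65 ± 5% RH, 14:10 light:dark; freshly molted fourth instars used. Treated leaf disks placed with larvae in Petri dishes; leaf area consumed in treated and control disks measured by planimeter. Percent protection corrected for control by Singh and Panth formula; mean with standard deviation reported.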

Assay [2] deals with Spodoptera litura. Put plainly: Antifeedant activity against fourth-instar larval stage of Spodoptera litura reared on castor leaves assessed as decrease in food consumption at 100 ug/cm2 after 48 hr by no-choice leaf disk assay relative to untreated control. Summed up: as §1
The test system of assay [3] is Spodoptera litura. Put plainly: Antifeedant activity against fourth-instar larval stage of Spodoptera litura reared on castor leaves assessed as decrease in food consumption at 150 ug/cm2 after 48 hr by no-choice leaf disk assay relative to untreated control. Summed up:
as §1

The subject of assay [4] is Spodoptera litura. Put plainly: Antifeedant activity against fourth-instar larval stage of Spodoptera litura reared on castor leaves assessed as decrease in food consumption at 50 to 150 ug/cm2 measured after 48 hr by no-choice leaf disk assay relative to untreated control. Summed up:
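Larvae reared on fresh castor leaves at 27 ± 1 °C, 65 ± 5% relative humidity, 14:10 light:dark; freshly molted fourth-instar larvae used. No-choice leaf disk test in Petri dish at 150, 100 and 50 µg/cm2. Leaf area consumed measured by planimeter at 6, 12, 24 and 48 h in treated and control disks. Percent protection corrected for control protection; mean with standard deviation.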

Calls of active or inactive are those of the source. The rule behind the calls is not given here.

In the case of `CCCCCCCCCCCCCCCC(=O)O[C@H]1CC[C@]2(C)[C@H]3CC=C4[C@@H]5[C@@H](C)[C@H](C)CC[C@]5(C(=O)O)CC[C@@]4(C)[C@]3(C)CC[C@H]2C1(C)C`, the Activity with Spodoptera litura [1] is on record as more than 50%; in the assay with Spodoptera litura [2] it was 40%; with Spodoptera litura [3] it was more than 50%.

As for `CCCCCCCCCCCCCCCCCC(=O)O[C@H]1CC[C@]2(C)[C@H]3CC=C4[C@@H]5CC(C)(C)CC[C@]5(C(=O)O)CC[C@@]4(C)[C@]3(C)CC[C@H]2C1(C)C`, the result in the assay on Spodoptera litura [2] and with Spodoptera litura [3] was Active.

Consider `C/C=C(\C)C(=O)O[C@H]1C[C@@H](OC(C)=O)[C@@]2(C(=O)OC)CO[C@H]3[C@@H](O)[C@@](C)([C@]45O[C@@]4(C)[C@H]4C[C@@H]5O[C@@H]5OC=C[C@@]54O)[C@H]4[C@]1(CO[C@]4(O)C(=O)OC)[C@@H]32` [AZADIRACTIN], for which the Activity in the assay with Spodoptera litura [4] is 81%; in the assay with Spodoptera litura [2] it was 40%; in the assay on Spodoptera litura [3] it was more than 50%.

With `CCCCCCCCCCCCCCCC(=O)O[C@H]1CC[C@]2(C)[C@H]3CC=C4[C@@H]5CC(C)(C)CC[C@]5(C(=O)O)CC[C@@]4(C)[C@]3(C)CC[C@H]2C1(C)C` [OLEAN-12-ENE-28-CARBOXY-3BETA-HEXADECANOATE], the Activity in the assay on Spodoptera litura [1] is given as 71%; in the assay on Spodoptera litura [2], 40%; in the assay on Spodoptera litura [3], more than 50%.

As for `CC1(C)CC[C@]2(C(=O)O)CC[C@]3(C)C(=CC[C@@H]4[C@@]5(C)CC[C@H](O)C(C)(C)[C@@H]5CC[C@]43C)[C@@H]2C1` [OLEANOLIC_ACID], the Activity in the assay on Spodoptera litura [2] is 40%. Further, the result in the assay with Spodoptera litura [3] was Active.

Take `CCCCCCCCCCCC(=O)O[C@H]1CC[C@]2(C)[C@H]3CC=C4[C@@H]5[C@@H](C)[C@H](C)CC[C@]5(C(=O)O)CC[C@@]4(C)[C@]3(C)CC[C@H]2C1(C)C` [URS-12-ENE-28-CARBOXY-3BETA-DODECANOATE]: the Activity is listed as 40% in the assay with Spodoptera litura [2] and more than 50% in the assay on Spodoptera litura [3].

As to `CCCCCCCCCCCCCCCCCC(=O)O[C@H]1CC[C@]2(C)[C@H]3CC=C4[C@@H]5[C@@H](C)[C@H](C)CC[C@]5(C(=O)O)CC[C@@]4(C)[C@]3(C)CC[C@H]2C1(C)C` [URS-12-ENE-28-CARBOXY-3BETA-OCTADECANOATE], the Activity is 74% in the assay with Spodoptera litura [1], 40% with Spodoptera litura [2] and more than 50% in the assay with Spodoptera litura [3].

Take `CCCCCCCCCCCCCC(=O)O[C@H]1CC[C@]2(C)[C@H]3CC=C4[C@@H]5[C@@H](C)[C@H](C)CC[C@]5(C(=O)O)CC[C@@]4(C)[C@]3(C)CC[C@H]2C1(C)C` [URS-12-ENE-28-CARBOXY-3BETA-TETRADECANOATE]: the Activity in the assay with Spodoptera litura [1] was more than 50%; with Spodoptera litura [2], 40%; with Spodoptera litura [3], more than 50%.

Consider `C[C@H]1[C@H](C)CC[C@]2(C(=O)O)CC[C@]3(C)C(=CC[C@@H]4[C@@]5(C)CC[C@H](O)C(C)(C)[C@@H]5CC[C@]43C)[C@H]12` [URSOLIC ACID], for which the Activity with Spodoptera litura [2] is 40%; in the assay on Spodoptera litura [3], more than 50%.

The record behind these values is ChEMBL document CHEMBL3044910, “Antifeedant activity of some pentacyclic triterpene acids and their fatty acid ester analogues” (2003).
